In ChEMBL document CHEMBL3593164, “Rational Design and Synthesis of Thioridazine Analogues as Enhancers of the Antituberculosis Therapy” (J Med Chem, 2015):

Experiments:
[1] = tested on: Mycobacterium tuberculosis; test: Inhibition of multidrug resistance efflux pump in Mycobacterium tuberculosis H37Rv using ethidium bromide as substrate assessed as relative final fluorescence at 1/2 MIC by real-time fluorometry
[2] = tested on: Mycobacterium tuberculosis; test: Inhibition of multidrug resistance efflux pump in Mycobacterium tuberculosis H37Rv assessed as isoniazid MIC at 4 ug/ml after 7 days by two-dimensional broth microdilution checkerboard assay; conditions: 168 h
[3] = tested on: Mycobacterium tuberculosis; test: Inhibition of multidrug resistance efflux pump in Mycobacterium tuberculosis H37Rv assessed as isoniazid MIC at 64 ug/ml after 7 days by two-dimensional broth microdilution checkerboard assay; conditions: 168 h
[4] = tested on: Mycobacterium tuberculosis; test: Inhibition of multidrug resistance efflux pump in Mycobacterium tuberculosis H37Rv assessed as ethidium bromide MIC at 128 ug/ml after 7 days by two-dimensional broth microdilution checkerboard assay; conditions: 168 h
[5] = tested on: Mycobacterium tuberculosis; test: Inhibition of multidrug resistance efflux pump in Mycobacterium tuberculosis H37Rv assessed as ofloxacin MIC at 8 ug/ml after 7 days by two-dimensional broth microdilution checkerboard assay; conditions: 168 h
[6] = tested on: Mycobacterium tuberculosis; test: Inhibition of multidrug resistance efflux pump in Mycobacterium tuberculosis H37Rv assessed as ofloxacin MIC at 4 ug/ml after 7 days by two-dimensional broth microdilution checkerboard assay; conditions: 168 h
[7] = tested on: Mycobacterium tuberculosis; test: Inhibition of multidrug resistance efflux pump in Mycobacterium tuberculosis H37Rv assessed as ofloxacin MIC at 32 ug/ml after 7 days by two-dimensional broth microdilution checkerboard assay; conditions: 168 h
[8] = tested on: Mycobacterium tuberculosis; test: Inhibition of multidrug resistance efflux pump in Mycobacterium tuberculosis H37Rv assessed as isoniazid MIC at 32 ug/ml after 7 days by two-dimensional broth microdilution checkerboard assay; conditions: 168 h
[9] = tested on: Mycobacterium tuberculosis; test: Inhibition of multidrug resistance efflux pump in Mycobacterium tuberculosis H37Rv assessed as rifampin MIC at 128 ug/ml after 7 days by two-dimensional broth microdilution checkerboard assay; conditions: 168 h
[10] = tested on: Mycobacterium tuberculosis; test: Inhibition of multidrug resistance efflux pump in Mycobacterium tuberculosis H37Rv assessed as rifampin MIC at 4 ug/ml after 7 days by two-dimensional broth microdilution checkerboard assay; conditions: 168 h
[11] = tested on: Mycobacterium tuberculosis; test: Inhibition of multidrug resistance efflux pump in Mycobacterium tuberculosis H37Rv assessed as ofloxacin MIC at 64 ug/ml after 7 days by two-dimensional broth microdilution checkerboard assay; conditions: 168 h
[12] = tested on: Mycobacterium tuberculosis; test: Inhibition of multidrug resistance efflux pump in Mycobacterium tuberculosis H37Rv assessed as isoniazid MIC at 8 ug/ml after 7 days by two-dimensional broth microdilution checkerboard assay; conditions: 168 h
[13] = tested on: Mycobacterium tuberculosis; test: Inhibition of multidrug resistance efflux pump in Mycobacterium tuberculosis H37Rv assessed as rifampin MIC at 256 ug/ml after 7 days by two-dimensional broth microdilution checkerboard assay; conditions: 168 h
Summary of the method: (§1)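 M. tuberculosis H37Rv two-dimensional broth microdilution checkerboard. MICs of INH, RIF, AMK, OFX or EtBr were determined without and with graded sub-inhibitory compound concentrations, starting at ½ MIC. Where MIC was undeterminable, the highest concentration still permitting growth was taken as ½ MIC. FIC = MIC of antibacterial in combination / MIC alone. FIC ≤0.25 was scored as synergism and ≥2 as antagonism.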

[14] = tested on: Mycobacterium tuberculosis; test: Inhibition of multidrug resistance efflux pump in Mycobacterium tuberculosis H37Rv assessed as reduction in rifampin MIC at 256 ug/ml after 7 days by two-dimensional broth microdilution checkerboard assay; summary of the method: as §1
[15] = tested on: Mycobacterium tuberculosis; test: Inhibition of multidrug resistance efflux pump in Mycobacterium tuberculosis H37Rv assessed as isoniazid MIC at 256 ug/ml after 7 days by two-dimensional broth microdilution checkerboard assay; conditions: 168 h; summary of the method: as §1
[16] = tested on: Mycobacterium tuberculosis; test: Inhibition of multidrug resistance efflux pump in Mycobacterium tuberculosis H37Rv assessed as ofloxacin MIC at 256 ug/ml after 7 days by two-dimensional broth microdilution checkerboard assay; conditions: 168 h; summary of the method: as §1
[17] = tested on: Mycobacterium tuberculosis; test: Inhibition of multidrug resistance efflux pump in Mycobacterium tuberculosis H37Rv assessed as ethidium bromide MIC at 32 ug/ml after 7 days by two-dimensional broth microdilution checkerboard assay; conditions: 168 h
[18] = tested on: Mycobacterium tuberculosis; test: Inhibition of multidrug resistance efflux pump in Mycobacterium tuberculosis H37Rv assessed as ethidium bromide MIC at 64 ug/ml after 7 days by two-dimensional broth microdilution checkerboard assay; conditions: 168 h
[19] = tested on: Mycobacterium tuberculosis; test: Inhibition of multidrug resistance efflux pump in Mycobacterium tuberculosis H37Rv assessed as rifampin MIC at 16 ug/ml after 7 days by two-dimensional broth microdilution checkerboard assay; conditions: 168 h
[20] = tested on: Mycobacterium tuberculosis; test: Inhibition of multidrug resistance efflux pump in Mycobacterium tuberculosis H37Rv assessed as ethidium bromide MIC at 4 ug/ml after 7 days by two-dimensional broth microdilution checkerboard assay; conditions: 168 h
[21] = tested on: Mycobacterium tuberculosis; test: Inhibition of multidrug resistance efflux pump in Mycobacterium tuberculosis H37Rv assessed as ofloxacin MIC at 128 ug/ml after 7 days by two-dimensional broth microdilution checkerboard assay; conditions: 168 h
[22] = tested on: Mycobacterium tuberculosis; test: Inhibition of multidrug resistance efflux pump in Mycobacterium tuberculosis H37Rv assessed as ethidium bromide MIC at 16 ug/ml after 7 days by two-dimensional broth microdilution checkerboard assay; conditions: 168 h
[23] = tested on: Mycobacterium tuberculosis; test: Inhibition of multidrug resistance efflux pump in Mycobacterium tuberculosis H37Rv assessed as isoniazid MIC at 128 ug/ml after 7 days by two-dimensional broth microdilution checkerboard assay; conditions: 168 h
[24] = tested on: Mycobacterium tuberculosis H37Rv; test: Ratio of thioridazine to compound for Inhibition of multidrug resistance efflux pump in Mycobacterium tuberculosis H37Rv using ethidium bromide as substrate assessed as relative final fluorescence at 1/2 MIC by real-time fluorometry
Summary of the method: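 H37Rv cells were loaded with EtBr at 0.5 µg/mL with test compound at ½ MIC. Where the MIC exceeded the testable range, the last determinable concentration was taken as ½ MIC. EtBr retention was followed by real-time fluorometry and expressed as relative final fluorescence (RFF), with verapamil and thioridazine as controls.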

[25] = tested on: Mycobacterium tuberculosis; test: Inhibition of multidrug resistance efflux pump in Mycobacterium tuberculosis H37Rv assessed as amikacin MIC at 256 ug/ml after 7 days by two-dimensional broth microdilution checkerboard assay; conditions: 168 h; summary of the method: as §1
[26] = tested on: Mycobacterium tuberculosis; test: Inhibition of multidrug resistance efflux pump in Mycobacterium tuberculosis H37Rv assessed as isoniazid MIC at 16 ug/ml after 7 days by two-dimensional broth microdilution checkerboard assay; conditions: 168 h
[27] = tested on: Mycobacterium tuberculosis; test: Inhibition of multidrug resistance efflux pump in Mycobacterium tuberculosis H37Rv assessed as rifampin MIC at 8 ug/ml after 7 days by two-dimensional broth microdilution checkerboard assay; conditions: 168 h
[28] = tested on: Mycobacterium tuberculosis; test: Inhibition of multidrug resistance efflux pump in Mycobacterium tuberculosis H37Rv assessed as amikacin MIC at 32 ug/ml after 7 days by two-dimensional broth microdilution checkerboard assay; conditions: 168 h
[29] = tested on: Mycobacterium tuberculosis; test: Inhibition of multidrug resistance efflux pump in Mycobacterium tuberculosis H37Rv assessed as amikacin MIC at 16 ug/ml after 7 days by two-dimensional broth microdilution checkerboard assay; conditions: 168 h
[30] = tested on: Mycobacterium tuberculosis; test: Inhibition of multidrug resistance efflux pump in Mycobacterium tuberculosis H37Rv assessed as ethidium bromide MIC at 256 ug/ml after 7 days by two-dimensional broth microdilution checkerboard assay; conditions: 168 h
[31] = tested on: Mycobacterium tuberculosis; test: Inhibition of multidrug resistance efflux pump in Mycobacterium tuberculosis H37Rv assessed as reduction in rifampin MIC at 64 ug/ml after 7 days by two-dimensional broth microdilution checkerboard assay
[32] = tested on: Mycobacterium tuberculosis; test: Inhibition of multidrug resistance efflux pump in Mycobacterium tuberculosis H37Rv assessed as reduction in rifampin MIC at 32 ug/ml after 7 days by two-dimensional broth microdilution checkerboard assay; summary of the method: as §1

SMILES | RFU [1] | MIC [2] | MIC [3] | MIC [4] | MIC [5] | MIC [6] | MIC [7] | MIC [8] | MIC [10] | MIC [11] | MIC [12] | MIC [17] | MIC [18] | MIC [19] | MIC [20] | MIC [22] | MIC [26] | MIC [27] | MIC [28] | MIC [29] | also measured
CN1CCCCC1CCn1cnc2ccccc21 (racemic) | 1 | 100 ng/mL | 100 ng/mL | 12500 ng/mL | 1000 ng/mL | 1000 ng/mL | 1000 ng/mL | 100 ng/mL | 500 ng/mL | 1000 ng/mL | 100 ng/mL | 12500 ng/mL | 12500 ng/mL | 500 ng/mL | 12500 ng/mL | 12500 ng/mL | 100 ng/mL | 500 ng/mL | 1000 ng/mL | 1000 ng/mL | MIC [9]: 500 ng/mL; MIC [13]: < 15.6 ng/mL; fold change (FC) [14]: >64; MIC [15]: < 0.78 ng/mL; MIC [16]: < 15.6 ng/mL; MIC [21]: 1000 ng/mL; MIC [23]: 100 ng/mL; Ratio IC50 [24]: 2; MIC [25]: < 15.6 ng/mL; MIC [30]: < 195 ng/mL
CSc1ccc2c(c1)N(CCC1CCCCN1C)c1ccccc1S2 (stereo unspecified) [THIORIDAZINE] | 0.27 |  |  |  |  |  |  |  |  |  |  |  |  |  |  |  |  |  |  |  | 
COc1ccc(N(CCC2CCCCN2C)C(C)C)cc1OC (racemic) | 0.84 | 100 ng/mL | 100 ng/mL | 12500 ng/mL | 2000 ng/mL | 2000 ng/mL | 2000 ng/mL | 100 ng/mL | 250 ng/mL | 2000 ng/mL | 100 ng/mL | 12500 ng/mL | 12500 ng/mL | 250 ng/mL | 12500 ng/mL | 12500 ng/mL | 100 ng/mL | 250 ng/mL | 2000 ng/mL | 2000 ng/mL | fold change (FC) [31]: 4; MIC [9]: 250 ng/mL; fold change (FC) [32]: 4; MIC [13]: < 15.6 ng/mL; fold change (FC) [14]: 164; MIC [15]: 100 ng/mL; MIC [16]: 1000 ng/mL; MIC [21]: 2000 ng/mL; MIC [23]: 100 ng/mL; Ratio IC50 [24]: 2; MIC [25]: 2000 ng/mL; MIC [30]: 12500 ng/mL
CN1CCCCC1CCn1c2ccccc2c2ccccc21 (racemic) | 0.33 | 100 ng/mL | < 0.078 ng/mL |  | 1000 ng/mL | 1000 ng/mL | 1000 ng/mL | 50 ng/mL | 1000 ng/mL | < 15.6 ng/mL | 100 ng/mL | 1560 ng/mL | < 195 ng/mL | 500 ng/mL | 12500 ng/mL | 6250 ng/mL | 100 ng/mL | 500 ng/mL | 625 ng/mL | 1000 ng/mL | fold change (FC) [31]: >64; fold change (FC) [32]: 16
CN1CCCCC1CCn1ccc2ccc(Br)cc21 (racemic) | 1.22 | 100 ng/mL | 50 ng/mL | < 195 ng/mL | 1000 ng/mL | 1000 ng/mL | 1000 ng/mL | 100 ng/mL | 500 ng/mL | < 15.6 ng/mL | 100 ng/mL | 6250 ng/mL | 1560 ng/mL | 62.5 ng/mL | 12500 ng/mL | 12500 ng/mL | 100 ng/mL | 250 ng/mL | 1000 ng/mL | 1000 ng/mL | fold change (FC) [31]: >164; MIC [9]: < 15.6 ng/mL; fold change (FC) [32]: 32; MIC [13]: < 15.6 ng/mL; fold change (FC) [14]: >164; MIC [15]: < 0.78 ng/mL; MIC [16]: < 15.6 ng/mL; MIC [21]: < 15.6 ng/mL; MIC [23]: < 1.5 ng/mL; Ratio IC50 [24]: 2; MIC [25]: < 15.6 ng/mL; MIC [30]: < 195 ng/mL
